Converted amounts (≈) assume the structure as drawn.
Assays:
Escherichia coli = assay: Antimicrobial activity against Escherichia coli ATCC 25922; type: functional
Moraxella catarrhalis = assay: Antimicrobial activity against Moraxella catarrhalis; type: functional
Enterococcus [1] = assay: Antimicrobial activity against vancomycin-resistant Enterococcus by agar dilution method; type: functional
How it was run: (§1)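 Agar dilution per CLSI on Mueller-Hinton agar, test agents at 0.12 to 8 µg/ml; test compounds dissolved in 20% water in DMSO, linezolid in 40% water in ethanol, vancomycin in water. Clinical isolates inoculated at final 10^7 CFU/ml, incubated 35 °C for 18 h. MIC = lowest concentration completely inhibiting growth; reported as range across isolates.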

Staphylococcus [2] = assay: Antimicrobial activity against methicillin-susceptible coagulase-negative staphylococcus by agar dilution method; type: functional; how it was run: as §1
Streptococcus pneumoniae = assay: Antimicrobial activity against Streptococcus pneumoniae by agar dilution method; type: functional
How it was run: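 Agar dilution per CLSI on Mueller–Hinton agar holding drug dilutions from 0.12 to 8 µg/ml. Staphylococci and enterococci tested on plain MH agar, S. pneumoniae on MH agar with 5% sheep blood. Test compounds dissolved in 20% water in DMSO. Inoculum 10⁷ CFU/ml, incubated 35 °C for 18 h. MIC was the lowest concentration giving complete growth inhibition.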

Staphylococcus aureus [3] = assay: Antimicrobial activity against Staphylococcus aureus ATCC 25923 by agar dilution method
Staphylococcus [4] = assay: Antimicrobial activity against methicillin-resistant coagulase-negative Staphylococcus by agar dilution method; type: functional; how it was run: as §1
Haemophilus influenzae = assay: Antimicrobial activity against Haemophilus influenzae; type: functional
Staphylococcus aureus [5] = assay: Antimicrobial activity against methicillin-susceptible Staphylococcus aureus by agar dilution method; type: functional; how it was run: as §1
Staphylococcus aureus [6] = assay: Antimicrobial activity against Staphylococcus aureus ATCC 25922 in presence of 50% human plasma […]; type: functional; conditions: ATCC 25923, Plasma, in the assay text read “ATCC 25923” for “ATCC 25922”
How it was run: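 S. aureus ATCC 25923 tested in Mueller–Hinton broth supplemented with 50% human plasma. Test compounds dissolved in 20% water in DMSO. Inoculum 10⁷ CFU/ml, incubated 35 °C for 18 h. MIC was the lowest concentration completely inhibiting growth.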

Enterococcus [7] = assay: Antimicrobial activity against vancomycin-sensitive Enterococcus by agar dilution method; type: functional; how it was run: as §1
Staphylococcus aureus [8] = assay: Antimicrobial activity against methicillin-resistant Staphylococcus aureus by agar dilution method; type: functional; how it was run: as §1

| SMILES | MIC (Escherichia coli) | MIC (Moraxella catarrhalis) | MIC (Enterococcus [1]) | MIC (Staphylococcus [2]) | MIC (Streptococcus pneumoniae) | MIC (Staphylococcus aureus [3]) | MIC (Staphylococcus [4]) | MIC (Haemophilus influenzae) | MIC (Staphylococcus aureus [5]) | MIC (Staphylococcus aureus [6]) | MIC (Enterococcus [7]) | MIC (Staphylococcus aureus [8]) |
| --- | --- | --- | --- | --- | --- | --- | --- | --- | --- | --- | --- | --- |
| O=C1O[C@@H](Cn2ccnn2)CN1c1ccc(N2CCN(S(=O)(=O)c3ccccc3)CC2)c(F)c1 | ≥ 8 µg/mL | ≥ 8 µg/mL | 0.5 µg/mL (≈ 1.03 µM) | 0.5 µg/mL (≈ 1.03 µM) | 1 µg/mL (≈ 2.06 µM) | 2 µg/mL (≈ 4.11 µM) | 0.5 µg/mL (≈ 1.03 µM) | ≥ 8 µg/mL | 0.5 µg/mL (≈ 1.03 µM) | 8 µg/mL | 2 µg/mL (≈ 4.11 µM) | 0.5 µg/mL (≈ 1.03 µM) |
| O=C(c1ccc(F)cc1)N1CCN(c2ccc(N3C[C@H](Cn4ccnn4)OC3=O)cc2F)CC1 | ≥ 8 µg/mL | ≥ 8 µg/mL | 0.5 µg/mL (≈ 1.07 µM) | 0.5 µg/mL (≈ 1.07 µM) | 0.5 µg/mL (≈ 1.07 µM) | 1 µg/mL (≈ 2.13 µM) | 0.5 µg/mL (≈ 1.07 µM) | ≥ 8 µg/mL | 0.5 µg/mL (≈ 1.07 µM) | 4 µg/mL | 1 µg/mL (≈ 2.13 µM) | 0.5 µg/mL (≈ 1.07 µM) |
| O=C1O[C@@H](Cn2ccnn2)CN1c1ccc(N2CCN(S(=O)(=O)c3cccs3)CC2)c(F)c1 | ≥ 8 µg/mL | ≥ 8 µg/mL | 0.5 µg/mL (≈ 1.02 µM) | 0.5 µg/mL (≈ 1.02 µM) | 1 µg/mL (≈ 2.03 µM) | 1 µg/mL (≈ 2.03 µM) | 0.5 µg/mL (≈ 1.02 µM) | ≥ 8 µg/mL | 0.5 µg/mL (≈ 1.02 µM) | > 8 µg/mL | 0.5 µg/mL (≈ 1.02 µM) | 0.5 µg/mL (≈ 1.02 µM) |
| O=C(c1cccc(F)c1)N1CCN(c2ccc(N3C[C@H](Cn4ccnn4)OC3=O)cc2F)CC1 | ≥ 8 µg/mL | ≥ 8 µg/mL | 0.5 µg/mL (≈ 1.07 µM) | 0.5 µg/mL (≈ 1.07 µM) | 0.5 µg/mL (≈ 1.07 µM) | 1 µg/mL (≈ 2.13 µM) | 0.5 µg/mL (≈ 1.07 µM) | ≥ 8 µg/mL | 0.25 µg/mL (≈ 0.534 µM) | 4 µg/mL | 0.5 µg/mL (≈ 1.07 µM) | 0.25 µg/mL (≈ 0.534 µM) |
| COc1cccc(C(=O)N2CCN(c3ccc(N4C[C@H](Cn5ccnn5)OC4=O)cc3F)CC2)c1 | ≥ 8 µg/mL | ≥ 8 µg/mL | 0.5 µg/mL (≈ 1.04 µM) | 0.25 µg/mL (≈ 0.52 µM) | 0.25 µg/mL (≈ 0.52 µM) | 2 µg/mL (≈ 4.16 µM) | 0.25 µg/mL (≈ 0.52 µM) | ≥ 8 µg/mL | 0.25 µg/mL (≈ 0.52 µM) | 4 µg/mL | 0.5 µg/mL (≈ 1.04 µM) | 0.25 µg/mL (≈ 0.52 µM) |
| O=C(c1ccc([N+](=O)[O-])cc1)N1CCN(c2ccc(N3C[C@H](Cn4ccnn4)OC3=O)cc2F)CC1 | ≥ 8 µg/mL | ≥ 8 µg/mL | 2 µg/mL (≈ 4.04 µM) | 1 µg/mL (≈ 2.02 µM) | 1 µg/mL (≈ 2.02 µM) | 2 µg/mL (≈ 4.04 µM) | 1 µg/mL (≈ 2.02 µM) | ≥ 8 µg/mL | 2 µg/mL (≈ 4.04 µM) | 4 µg/mL | 2 µg/mL (≈ 4.04 µM) | 1 µg/mL (≈ 2.02 µM) |
| COc1ccc(C(=O)N2CCN(c3ccc(N4C[C@H](Cn5ccnn5)OC4=O)cc3F)CC2)cc1 | ≥ 8 µg/mL | ≥ 8 µg/mL | 1 µg/mL (≈ 2.08 µM) | 0.5 µg/mL (≈ 1.04 µM) | 0.5 µg/mL (≈ 1.04 µM) | 2 µg/mL (≈ 4.16 µM) | 1 µg/mL (≈ 2.08 µM) | ≥ 8 µg/mL | 1 µg/mL (≈ 2.08 µM) | 8 µg/mL | 1 µg/mL (≈ 2.08 µM) | 0.5 µg/mL (≈ 1.04 µM) |
| CN[C@H](CC(C)C)C(=O)N[C@H]1C(=O)N[C@@H](CC(N)=O)C(=O)N[C@H]2C(=O)N[C@H]3C(=O)N[C@H](C(=O)N[C@H](C(=O)O)c4cc(O)cc(O)c4-c4cc3ccc4O)[C@H](O)c3ccc(c(Cl)c3)Oc3cc2cc(c3O[C@@H]2O[C@H](CO)[C@@H](O)[C@H](O)[C@H]2O[C@H]2C[C@](C)(N)[C@H](O)[C@H](C)O2)Oc2ccc(cc2Cl)[C@H]1O [VANCOMYCIN] | ≥ 8 µg/mL | ≥ 8 µg/mL | > 64 µg/mL | 1 µg/mL (≈ 0.69 µM) | 0.5 µg/mL (≈ 0.345 µM) | – | 1 µg/mL (≈ 0.69 µM) | ≥ 8 µg/mL | – | – | 0.25 µg/mL (≈ 0.173 µM) | – |
| O=C(c1ccccc1Cl)N1CCN(c2ccc(N3C[C@H](Cn4ccnn4)OC3=O)cc2F)CC1 | ≥ 8 µg/mL | ≥ 8 µg/mL | 0.5 µg/mL (≈ 1.03 µM) | 0.5 µg/mL (≈ 1.03 µM) | 4 µg/mL (≈ 8.25 µM) | 1 µg/mL (≈ 2.06 µM) | 0.5 µg/mL (≈ 1.03 µM) | ≥ 8 µg/mL | 0.5 µg/mL (≈ 1.03 µM) | 8 µg/mL | 0.5 µg/mL (≈ 1.03 µM) | 0.5 µg/mL (≈ 1.03 µM) |
| O=C(c1ccncc1)N1CCN(c2ccc(N3C[C@H](Cn4ccnn4)OC3=O)cc2F)CC1 | ≥ 8 µg/mL | ≥ 8 µg/mL | 0.5 µg/mL (≈ 1.11 µM) | 0.25 µg/mL (≈ 0.554 µM) | 1 µg/mL (≈ 2.22 µM) | 1 µg/mL (≈ 2.22 µM) | 0.5 µg/mL (≈ 1.11 µM) | ≥ 8 µg/mL | 0.5 µg/mL (≈ 1.11 µM) | 8 µg/mL | 1 µg/mL (≈ 2.22 µM) | 0.5 µg/mL (≈ 1.11 µM) |
| O=C(c1cccnc1Cl)N1CCN(c2ccc(N3C[C@H](Cn4ccnn4)OC3=O)cc2F)CC1 | ≥ 8 µg/mL | ≥ 8 µg/mL | 1 µg/mL (≈ 2.06 µM) | 0.5 µg/mL (≈ 1.03 µM) | 1 µg/mL (≈ 2.06 µM) | 2 µg/mL (≈ 4.12 µM) | 0.5 µg/mL (≈ 1.03 µM) | ≥ 8 µg/mL | 0.5 µg/mL (≈ 1.03 µM) | 4 µg/mL | 1 µg/mL (≈ 2.06 µM) | 0.5 µg/mL (≈ 1.03 µM) |
| COc1ccccc1C(=O)N1CCN(c2ccc(N3C[C@H](Cn4ccnn4)OC3=O)cc2F)CC1 | ≥ 8 µg/mL | ≥ 8 µg/mL | 1 µg/mL (≈ 2.08 µM) | 0.25 µg/mL (≈ 0.52 µM) | 1 µg/mL (≈ 2.08 µM) | 1 µg/mL (≈ 2.08 µM) | 0.25 µg/mL (≈ 0.52 µM) | ≥ 8 µg/mL | 0.5 µg/mL (≈ 1.04 µM) | 4 µg/mL | 1 µg/mL (≈ 2.08 µM) | 1 µg/mL (≈ 2.08 µM) |
| O=C(c1cccnc1)N1CCN(c2ccc(N3C[C@H](Cn4ccnn4)OC3=O)cc2F)CC1 | ≥ 8 µg/mL | ≥ 8 µg/mL | 0.5 µg/mL (≈ 1.11 µM) | 0.5 µg/mL (≈ 1.11 µM) | 0.5 µg/mL (≈ 1.11 µM) | 1 µg/mL (≈ 2.22 µM) | 0.5 µg/mL (≈ 1.11 µM) | ≥ 8 µg/mL | 0.5 µg/mL (≈ 1.11 µM) | 4 µg/mL | 1 µg/mL (≈ 2.22 µM) | 0.5 µg/mL (≈ 1.11 µM) |
| Cc1cccc(S(=O)(=O)N2CCN(c3ccc(N4C[C@H](Cn5ccnn5)OC4=O)cc3F)CC2)c1 | ≥ 8 µg/mL | ≥ 8 µg/mL | – | 2 µg/mL (≈ 4 µM) | 2 µg/mL (≈ 4 µM) | > 8 µg/mL | 2 µg/mL (≈ 4 µM) | ≥ 8 µg/mL | 4 µg/mL (≈ 7.99 µM) | > 8 µg/mL | > 8 µg/mL | 2 µg/mL (≈ 4 µM) |
| CC(=O)NC[C@H]1CN(c2ccc(N3CCOCC3)c(F)c2)C(=O)O1 [LINEZOLID] | ≥ 8 µg/mL | ≥ 8 µg/mL | 2 µg/mL (≈ 5.93 µM) | 0.25 µg/mL (≈ 0.741 µM) | – | – | 1 µg/mL (≈ 2.96 µM) | ≥ 8 µg/mL | 1 µg/mL (≈ 2.96 µM) | – | 0.5 µg/mL (≈ 1.48 µM) | 0.5 µg/mL (≈ 1.48 µM) |
| Cc1ccc(S(=O)(=O)N2CCN(c3ccc(N4C[C@H](Cn5ccnn5)OC4=O)cc3F)CC2)cc1 | ≥ 8 µg/mL | ≥ 8 µg/mL | – | > 8 µg/mL | 2 µg/mL (≈ 4 µM) | > 8 µg/mL | – | ≥ 8 µg/mL | > 8 µg/mL | > 8 µg/mL | > 8 µg/mL | – |
